# Compound activity as filed in PubChem BioAssay.
# CRFBP-R2 block = antagonists of CRF-BP/CRF-R2 complex, primary screen, cell-based, HEK293, calcium dye fluorescence, uHTS | CRF-induced calcium fluorescence | AID 588475, 2011 | 0.59% of 350,000 active | inhibition, % at 11.8 µM;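 active = inhibition of the ligand-induced calcium signal above about 50% at the single tested concentration, limit read from the data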
# CRFBP-R2 agonist = agonists of CRF-BP/CRF-R2 complex, primary screen, cell-based, HEK293, calcium dye fluorescence, uHTS; calcium dye fluorescence (FLIPR); percent of saturating CRF peptide response; CRF-binding protein / CRF receptor 2 complex (human); 0.46% of 350,000 active; activation, % at 13.2 µM;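 active = activation of at least 50%, plus an integration ratio under a set limit after plate pattern correction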;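 note: plate controls were neutral control wells without compound for no effect and CRF at EC100 for full effect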
# Rpn11 block = Rpn11 (PSMD14) deubiquitinase inhibitors, primary screen, biochemical, fluorescence polarization, uHTS; 26S proteasome non-ATPase regulatory subunit 14 (Homo sapiens), O00487; human 26S proteasome, Ub4-pepOG fluorescence polarization; 20S core pre-blocked with epoxomicin; calls only at 20 µM; 0.59% of 360,000 active; AID 588493, 2011;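 active = inhibition at 20 µM, scaled to each plate's controls, above about 33%, limit read from the data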
# Target sequence (O00487 whole entry, looked up): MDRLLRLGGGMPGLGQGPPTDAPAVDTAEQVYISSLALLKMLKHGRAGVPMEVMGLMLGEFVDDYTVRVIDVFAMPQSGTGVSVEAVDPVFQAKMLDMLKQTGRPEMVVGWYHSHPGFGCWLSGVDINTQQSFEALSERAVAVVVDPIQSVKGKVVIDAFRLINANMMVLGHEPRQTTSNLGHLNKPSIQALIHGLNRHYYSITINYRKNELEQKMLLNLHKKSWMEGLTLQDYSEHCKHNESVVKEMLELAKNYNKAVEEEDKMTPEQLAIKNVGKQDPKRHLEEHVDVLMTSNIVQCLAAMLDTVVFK
# HNF4A DNA FP = change in binding of human HNF4A to DNA, primary screen, biochemical, fluorescence polarization, FITC-DNA | Hepatocyte nuclear factor 4-alpha (Homo sapiens), P41235 | 1 h | activity change, % at 10 µM | 0.3% of 360,000 active; in the data active = activity change above about 30%, passing the limit was not always enough
# CSN deneddyl inh = inhibitors of CSN-mediated cullin deneddylation, primary screen, biochemical, fluorescence polarization, uHTS; COP9 signalosome complex subunit 5 (Homo sapiens), Q92905; Purified CSN, SCF-Nedd8-OG deneddylation; inhibition, % at 12.5 µM; 0.38% of 360,000 active; AID 651999, 2013;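 active = pattern-corrected inhibition above about 35%, with an unprinted fluorescence ratio check between 0.5 and 1.5, limit read from the data, passing the limit was not always enough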;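 note: 0% = enzyme with substrate and 100% = substrate without enzyme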
#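 Detection – fluorescence polarization · System – HEK293T-derived human Csn5 enzyme · Controls – substrate-only high control, full reaction low control · Timing – 90 min, room temperature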
# TPT1 inh = Candida albicans TPT1 enzyme inhibitors, primary screen, biochemical, fluorescence polarization. tRNA 2'-phosphotransferase TPT1 (Candida albicans SC5314). recombinant caTPT1, FP RNA substrate dephosphorylation. inhibition, % at 5 µM. 0.81% of 300,000 active;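 active = inhibition above the mean of all tested compounds plus 3 SD, set per screening campaign, cut at about 24% in these data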;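 note: plate controls were DMSO alone for no effect and ferristatin control at 100 nM for full effect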
# TPT1 inh confirm = Candida albicans TPT1 inhibitors, confirmation, biochemical, fluorescence polarization, triplicate | recombinant caTPT1, RNase T1 coupled | AID 2149, 2009 | 74% of 2,400 active | inhibition, % at 5 µM | shares compounds with TPT1 inh;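 active = inhibition above the primary screen limit, the mean inhibition of all tested compounds plus 3 SD, cut at about 25% in these data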
# RNase T1 inh = RNase T1 inhibitors, counter-screen for TPT1 inhibitor project, biochemical, fluorescence polarization | shares compounds with TPT1 inh | RNase T1 cleavage, 1536-well | inhibition, % at 5 µM | 83% of 2,400 active | AID 2153, 2009;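 active = inhibition above the solvent-only control well mean plus 3 SD, limit set per screening run, cut at about 23% in these data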;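 note: plate controls were DMSO wells with enzyme for no effect and wells without RNase T1 for full effect; inhibitors block cleavage so intact labeled substrate keeps polarization high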
# Target sequence (P00651 whole entry, looked up): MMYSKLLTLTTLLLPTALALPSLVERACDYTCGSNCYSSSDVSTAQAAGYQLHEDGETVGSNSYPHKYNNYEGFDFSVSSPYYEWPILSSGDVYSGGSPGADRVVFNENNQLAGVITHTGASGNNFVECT
# * marks the source's active call; other numbers are inactive results; i = inactive; . = not tested or not shown. An excerpt weighted towards active compounds, which were near 2.3% of everything screened.
SMILES,CRFBP-R2 block,CRFBP-R2 agonist,Rpn11 block,HNF4A DNA FP,CSN deneddyl inh,TPT1 inh,TPT1 inh confirm,RNase T1 inh
CC1(c2ccccc2)NC(=O)N(CC(=O)N2CCc3ccccc32)C1=O (stereo unspecified),-9,-1,i,1,-1,.,.,.
CCOc1ccc(-c2nc(C#N)c(N3CCN(C)CC3)o2)cc1,11,-6,i,2,-2,76*,5,5
CCCCNC(=O)C1(N2C(=O)c3ccccc3C2=O)CCCC1,5,-1,i,-5,-2,.,.,.
Cn1ccnc1SCC(=O)NCC(=O)Nc1ccc(F)c(F)c1F,-12,0,i,1,6,.,.,.
CCOc1ccccc1N(CC(=O)N1CCCCCC1)S(=O)(=O)c1ccc(C)cc1,-30,31,i,1,5,.,.,.
NC(=O)CN1C(=O)C(O)(CC(=O)/C=C\c2ccc3c(c2)OCO3)c2ccccc21 (stereo unspecified),-3,-1,i,3,-3,-1,.,.
CCc1cc2c(=O)[nH]c(-c3ccncc3)nc2s1,-1,-1,i,5,-1,29*,3,6
CCC(=O)N1CCc2cc(S(=O)(=O)NCCC(=O)Nc3ccccc3C)ccc21,-1,1,i,-2,-3,4,.,.
Cc1cc(N2CCCC2)ccc1/C=C1\NC(=S)N(C)C1=O,-197,169*,.,153,141,164*,167*,154*
CNC(=O)c1c(NC(=O)c2ccc(S(=O)(=O)N3CCCc4ccccc43)cc2)sc2c1CCN(C)C2,-128,159*,.,32*,5,103*,79*,88*
CCOc1ccc(C2C(C#N)=C(N)SC(N)=C2C#N)cc1OC,.,.,.,.,.,115*,39*,56*
Cc1ccc(/C=C2/NC(=O)N(Cc3ccccc3F)C2=O)s1,-35,6,.,75,41*,69*,86*,86*
CCN(CC)c1ccc(/C=C(\C#N)C(=O)c2ccc(Br)cc2)cc1,-329,301*,i,-91,-95,137*,104*,103*
CN(C)c1ccc(/C=C(\C#N)C(=O)c2ccccc2)cc1,-189,212*,.,77*,77,158*,162*,150*
COc1ccc(Oc2cnc3ccccc3n2)cc1,-4,-2,i,-4,1,66*,4,5
COc1ccc(CC(=O)Nc2ccccc2C(=O)NCCc2ccccc2)cc1,1,-3,i,2,-2,0,.,.
CCOc1ccccc1N(CC(=O)N/N=C(\C)c1cccc(Br)c1)S(C)(=O)=O,-16,-1,i,0,-2,-3,.,.
CN(C)CCCNC(=O)c1cc(C(=O)c2cccc(Cl)c2Cl)c[nH]1,-17,-1,i,2,1,-2,.,.
c1cc2c3c(cccc3c1)NC1(CCCCCC1)N2,17,2,i,7,2,-3,.,.
CC(C)NC(=O)c1sc2nc(-c3cccs3)cc(-c3cccs3)c2c1N,-33,1,.,.,.,10,.,.
c1ccc(C2Oc3ccccc3C3CC(c4cccs4)=NN32)cc1 (stereo unspecified),-8,1,.,20,15,49*,57*,69*
CCC(C(=O)O)N1C(=O)/C(=C/c2cccn2C)SC1=S (stereo unspecified),17,3,.,101*,82*,118*,124*,130*
CCN(CC)C(=O)CN(c1cccc(Br)c1)S(C)(=O)=O,-12,2,i,-2,-7,1,.,.
Oc1oc(-c2ccccc2)nc1C=NCc1ccccc1,-8,1,i,-1,0,2,.,.
CCOC(=O)C1CCN(C(=O)c2ccc3c(c2)C(=O)N(c2ccccc2C)C3=O)CC1,9,-2,i,0,6,0,.,.
SMILES,CRFBP-R2 block,CRFBP-R2 agonist,Rpn11 block,HNF4A DNA FP,CSN deneddyl inh,TPT1 inh,TPT1 inh confirm,RNase T1 inh
CCCC/C=C/[C@H](c1ccccc1)[C@H](CO)Cc1cccnc1,4,-4,i,-1,1,3,.,.
O=[N+]([O-])c1ccc(NN=Cc2ccccc2O)nc1,-19,0,i,10,-2,.,.,.
Nc1nc(SCC(=O)Nc2ccc(F)cc2)[nH]c(=O)c1NC(=O)c1ccc(F)c(F)c1,15,1,i,4,-2,-1,.,.
O=C1NC(=S)N/C1=C/c1cc([N+](=O)[O-])ccc1O,-7,8,i,-2,8,43*,43*,52*
CC(O)CNc1ccc(-c2n[nH]c(=O)c3ccccc23)cc1[N+](=O)[O-] (stereo unspecified),-31,-1,i,3,-1,-3,.,.
CCC(=O)c1ccc(OCC(=O)NC2(C#N)CCCCC2)cc1,2,0,i,-1,-8,-3,.,.
CCN(CC)c1ccc(/C=N/NC(=O)c2cccc(S(=O)(=O)N3CCOCC3)c2)c(O)c1,-42,16,i,7,-4,41*,58*,67*
CCOC(=O)CSc1nc(C)cc(=O)[nH]1,-12,3,i,2,-9,2,.,.
COc1ccc(/C=C(\C#N)C(=O)C(C)(C)n2cncn2)cc1,-65,27,i,5,1,33*,3,4
O=C(Cn1ncc2c([nH]c3ccccc32)c1=O)NCCc1ccccc1,4,3,i,1,-5,0,.,.
CN(C)S(=O)(=O)c1cccc(C(=O)Nc2ccc(Cl)cn2)c1,-13,0,i,5,0,27*,8,8
CCOC(=O)N1CCN(C(=O)C2CCN(S(=O)(=O)CC)CC2)CC1,8,0,i,-4,1,-2,.,.
COc1cc(/C=C(\C#N)c2nc3ccccc3o2)ccc1O,-97,155*,.,190,109,164*,170*,156*
CN=C1S/C(=C\c2ccc(N3CCCC3)c(F)c2)C(=O)N1C,-4,16,i,13,10,30*,52*,66*
CCOC(=O)c1sc(NC(=O)CSc2n[nH]c(-c3ccccc3)n2)c(C#N)c1C,0,20,i,3,6,7,.,.
